Source: ChEMBL document CHEMBL4428081, “Selective AKR1C3 Inhibitors Potentiate Chemotherapeutic Activity in Multiple Acute Myeloid Leukemia (AML) Cell Lines” (ACS Med Chem Lett, 2016)
Active and inactive are the calls of the source.

Key:
CCRF-CEM = experiment: Cytotoxicity against human CCRF-CEM cells at 10 uM after 48 hrs by sulforhodamine B assay; type: functional, cell-based
HL-60(TB) = experiment: Cytotoxicity against human HL-60(TB) cells at 10 uM after 48 hrs by sulforhodamine B assay; type: functional, cell-based
Summary of the method: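 Single-concentration (10 μM) test run within the National Cancer Institute 60 cancer cell line screen, with HL-60 as one panel member.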

K562 = experiment: Cytotoxicity against human K562 cells at 10 uM after 48 hrs by sulforhodamine B assay; type: functional, cell-based
MOLT-4 = experiment: Cytotoxicity against human MOLT4 cells at 10 uM after 48 hrs by sulforhodamine B assay; type: functional, cell-based
SR = experiment: Cytotoxicity against human SR cells at 10 uM after 48 hrs by sulforhodamine B assay; type: functional, cell-based
Summary of the method: (§1)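 NCI 60 cancer cell line panel screen run at a single concentration of 10 μM.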

A549 = experiment: Cytotoxicity against human A549/ATCC cells at 10 uM after 48 hrs by sulforhodamine B assay; type: functional, cell-based
HOP-92 = experiment: Cytotoxicity against human HOP92 cells at 10 uM after 48 hrs by sulforhodamine B assay; type: functional, cell-based
NCI-H226 = experiment: Cytotoxicity against human NCI-H226 cells at 10 uM after 48 hrs by sulforhodamine B assay; type: functional, cell-based
NCI-H322M = experiment: Cytotoxicity against human NCI-H322M cells at 10 uM after 48 hrs by sulforhodamine B assay; type: functional, cell-based
NCI-H460 = experiment: Cytotoxicity against human NCI-H460 cells at 10 uM after 48 hrs by sulforhodamine B assay; type: functional, cell-based
COLO 205 = experiment: Cytotoxicity against human COLO205 cells at 10 uM after 48 hrs by sulforhodamine B assay; type: functional, cell-based
HCC 2998 = experiment: Cytotoxicity against human HCC2998 cells at 10 uM after 48 hrs by sulforhodamine B assay; type: functional, cell-based
HCT-15 = experiment: Cytotoxicity against human HCT15 cells at 10 uM after 48 hrs by sulforhodamine B assay; type: functional, cell-based
KM12 = experiment: Cytotoxicity against human KM12 cells at 10 uM after 48 hrs by sulforhodamine B assay; type: functional, cell-based
SW-620 = experiment: Cytotoxicity against human SW620 cells at 10 uM after 48 hrs by sulforhodamine B assay; type: functional, cell-based; summary of the method: as §1
SF-268 = experiment: Cytotoxicity against human SF268 cells at 10 uM after 48 hrs by sulforhodamine B assay; type: functional, cell-based
SF-295 = experiment: Cytotoxicity against human SF295 cells at 10 uM after 48 hrs by sulforhodamine B assay; type: functional, cell-based
SNB-19 = experiment: Cytotoxicity against human SNB19 cells at 10 uM after 48 hrs by sulforhodamine B assay; type: functional, cell-based; summary of the method: as §1
SNB-75 = experiment: Cytotoxicity against human SNB75 cells at 10 uM after 48 hrs by sulforhodamine B assay; type: functional, cell-based; summary of the method: as §1
LOX IMVI = experiment: Cytotoxicity against human LOXIMVI cells at 10 uM after 48 hrs by sulforhodamine B assay; type: functional, cell-based
Malme-3M = experiment: Cytotoxicity against human MALME-3M cells at 10 uM after 48 hrs by sulforhodamine B assay; type: functional, cell-based
MDA-MB-435 = experiment: Cytotoxicity against human MDA-MB-435 cells at 10 uM after 48 hrs by sulforhodamine B assay; type: functional, cell-based
SK-MEL-2 = experiment: Cytotoxicity against human SK-MEL-2 cells at 10 uM after 48 hrs by sulforhodamine B assay; type: functional, cell-based
SK-MEL-28 = experiment: Cytotoxicity against human SK-MEL-28 cells at 10 uM after 48 hrs by sulforhodamine B assay; type: functional, cell-based
SK-MEL-5 = experiment: Cytotoxicity against human SK-MEL-5 cells at 10 uM after 48 hrs by sulforhodamine B assay; type: functional, cell-based
UACC-257 = experiment: Cytotoxicity against human UACC257 cells at 10 uM after 48 hrs by sulforhodamine B assay; type: functional, cell-based; summary of the method: as §1
OVCAR-4 = experiment: Cytotoxicity against human OVCAR4 cells at 10 uM after 48 hrs by sulforhodamine B assay; type: functional, cell-based
OVCAR-5 = experiment: Cytotoxicity against human OVCAR5 cells at 10 uM after 48 hrs by sulforhodamine B assay; type: functional, cell-based
OVCAR-8 = experiment: Cytotoxicity against human OVCAR8 cells at 10 uM after 48 hrs by sulforhodamine B assay; type: functional, cell-based
NCI/ADR-RES = experiment: Cytotoxicity against human NCI-ADR-RES cells at 10 uM after 48 hrs by sulforhodamine B assay; type: functional, cell-based
CAKI-1 = experiment: Cytotoxicity against human Caki1 cells at 10 uM after 48 hrs by sulforhodamine B assay; type: functional, cell-based
RXF 393 = experiment: Cytotoxicity against human RXF393 cells at 10 uM after 48 hrs by sulforhodamine B assay; type: functional, cell-based
TK-10 = experiment: Cytotoxicity against human TK10 cells at 10 uM after 48 hrs by sulforhodamine B assay; type: functional, cell-based; summary of the method: as §1
UO-31 = experiment: Cytotoxicity against human UO31 cells at 10 uM after 48 hrs by sulforhodamine B assay; type: functional, cell-based; summary of the method: as §1
PC-3 = experiment: Cytotoxicity against human PC3 cells at 10 uM after 48 hrs by sulforhodamine B assay; type: functional, cell-based
MCF7 = experiment: Cytotoxicity against human MCF7 cells at 10 uM after 48 hrs by sulforhodamine B assay; type: functional, cell-based
MDA-MB-231 = experiment: Cytotoxicity against human MDA-MB-231 cells at 10 uM after 48 hrs by sulforhodamine B assay; type: functional, cell-based
Hs-578T = experiment: Cytotoxicity against human Hs 578T cells at 10 uM after 48 hrs by sulforhodamine B assay; type: functional, cell-based
T47D = experiment: Cytotoxicity against human T47D cells at 10 uM after 48 hrs by sulforhodamine B assay; type: functional, cell-based; summary of the method: as §1
MDA-MB-468 = experiment: Cytotoxicity against human MDA-MB-468 cells at 10 uM after 48 hrs by sulforhodamine B assay; type: functional, cell-based
[1] = target: T1, Aldo-keto reductase family 1 member C3 (Homo sapiens) (UniProt P42330); experiment: Inhibition of AKR1C3 in human HL60 cells assessed as potentiation of etoposide-induced cytotoxicity by measuring reduction in cell viability at 0.1 uM coincubated with etoposide at 1 uM after 72 hrs by MTS assay (reference value: 40%); type: cell-based
T1 sequence (whole entry): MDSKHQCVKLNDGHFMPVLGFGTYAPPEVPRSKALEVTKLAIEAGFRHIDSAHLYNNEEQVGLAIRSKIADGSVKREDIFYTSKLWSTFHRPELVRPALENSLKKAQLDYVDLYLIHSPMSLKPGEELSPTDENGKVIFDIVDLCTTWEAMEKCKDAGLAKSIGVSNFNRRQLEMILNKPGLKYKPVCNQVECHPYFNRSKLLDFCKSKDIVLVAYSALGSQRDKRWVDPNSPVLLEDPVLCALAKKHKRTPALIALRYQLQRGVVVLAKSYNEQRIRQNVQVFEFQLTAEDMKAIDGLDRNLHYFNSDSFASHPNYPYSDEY
Summary of the method: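 HL-60 or KG1a cells were coincubated with inhibitor and etoposide for 72 h, then cell viability was read. Values are mean ± SD (n = 6). Treatments were compared with control by two-tailed t test.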

[2] = target: T1, Aldo-keto reductase family 1 member C3 (Homo sapiens); experiment: Inhibition of AKR1C3 in human HL60 cells assessed as potentiation of etoposide-induced cytotoxicity by measuring reduction in cell viability pre-treated with 0.1 to 1 uM compound for 24 hrs followed by 1 uM etoposide exposure for additional 72 hrs by MTS assay; type: cell-based

Measured: Activity

CC(C)=CCc1cc(/C=C/C(=O)O)ccc1OC(=O)CCc1ccccc1
80 to 95%: [2]
70%: [1]
inactive: all other assays above
